Laboratory results reported in ChEMBL document CHEMBL1147839, “New highly hydrosoluble and not self-aggregated perylene derivatives with three and four polar side-chains as G-quadruplex telomere targeting agents and telomerase inhibitors” (Bioorg Med Chem Lett, 2007).

species: Homo sapiens; experiment: Inhibition of human telomerase at 2 uM after 2 hrs by TRAP assay
How it was run: (§1)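 Modified TRAP with TSG4 substrate primer (0.4 μM) and 50 μM dNTPs in TRAP buffer (pH 8.3, 1.5 mM MgCl2, 68 mM KCl, 0.05% Tween 20, 1 mM EGTA). The mix was heated 90 C 10 min, then iced. Drug was preincubated 2 h at 30 C. SKN-Be neuroblastoma cell extract was added for 30 min at 30 C, then phenol/chloroform extraction. PCR (30 cycles) used 32P-TSG4, CXext primer and Taq. Runs done at least three independent times.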

inhibition	Structure (SMILES)
18%	CN(C)CCCNc1cc2c3c(ccc4c5c(Br)cc6c7c(ccc(c1c34)c75)C(=O)N(CCCN(C)C)C6=O)C(=O)N(CCCN(C)C)C2=O
12%	CN(C)CCCNc1cc2c3c(cc(NCCCN(C)C)c4c5ccc6c7c(ccc(c1c34)c75)C(=O)N(CCCN(C)C)C6=O)C(=O)N(CCCN(C)C)C2=O
24%	CN(C)CCCNc1cc2c3c(ccc4c5ccc6c7c(ccc(c1c34)c75)C(=O)N(CCCN(C)C)C6=O)C(=O)N(CCCN(C)C)C2=O
8%	CN(C)CCCNc1cc2c3c(ccc4c5c(NCCCN(C)C)cc6c7c(ccc(c1c34)c75)C(=O)N(CCCN(C)C)C6=O)C(=O)N(CCCN(C)C)C2=O

species: Homo sapiens; experiment: Inhibition of human telomerase at 5 uM after 2 hrs by TRAP assay; how it was run: as §1

inhibition	Structure (SMILES)
49%	CN(C)CCCNc1cc2c3c(ccc4c5c(Br)cc6c7c(ccc(c1c34)c75)C(=O)N(CCCN(C)C)C6=O)C(=O)N(CCCN(C)C)C2=O
47%	CN(C)CCCNc1cc2c3c(cc(NCCCN(C)C)c4c5ccc6c7c(ccc(c1c34)c75)C(=O)N(CCCN(C)C)C6=O)C(=O)N(CCCN(C)C)C2=O
39%	CN(C)CCCNc1cc2c3c(ccc4c5ccc6c7c(ccc(c1c34)c75)C(=O)N(CCCN(C)C)C6=O)C(=O)N(CCCN(C)C)C2=O
41%	CN(C)CCCNc1cc2c3c(ccc4c5c(NCCCN(C)C)cc6c7c(ccc(c1c34)c75)C(=O)N(CCCN(C)C)C6=O)C(=O)N(CCCN(C)C)C2=O

species: Homo sapiens; experiment: Inhibition of human telomerase at 10 uM after 2 hrs by TRAP assay; how it was run: as §1

inhibition	Structure (SMILES)
55%	CN(C)CCCNc1cc2c3c(ccc4c5c(Br)cc6c7c(ccc(c1c34)c75)C(=O)N(CCCN(C)C)C6=O)C(=O)N(CCCN(C)C)C2=O
56%	CN(C)CCCNc1cc2c3c(cc(NCCCN(C)C)c4c5ccc6c7c(ccc(c1c34)c75)C(=O)N(CCCN(C)C)C6=O)C(=O)N(CCCN(C)C)C2=O
57%	CN(C)CCCNc1cc2c3c(ccc4c5ccc6c7c(ccc(c1c34)c75)C(=O)N(CCCN(C)C)C6=O)C(=O)N(CCCN(C)C)C2=O
54%	CN(C)CCCNc1cc2c3c(ccc4c5c(NCCCN(C)C)cc6c7c(ccc(c1c34)c75)C(=O)N(CCCN(C)C)C6=O)C(=O)N(CCCN(C)C)C2=O

species: Homo sapiens; experiment: Inhibition of human telomerase at 20 uM after 2 hrs by TRAP assay; how it was run: as §1

inhibition	Structure (SMILES)
59%	CN(C)CCCNc1cc2c3c(ccc4c5c(Br)cc6c7c(ccc(c1c34)c75)C(=O)N(CCCN(C)C)C6=O)C(=O)N(CCCN(C)C)C2=O
59%	CN(C)CCCNc1cc2c3c(cc(NCCCN(C)C)c4c5ccc6c7c(ccc(c1c34)c75)C(=O)N(CCCN(C)C)C6=O)C(=O)N(CCCN(C)C)C2=O
59%	CN(C)CCCNc1cc2c3c(ccc4c5ccc6c7c(ccc(c1c34)c75)C(=O)N(CCCN(C)C)C6=O)C(=O)N(CCCN(C)C)C2=O
54%	CN(C)CCCNc1cc2c3c(ccc4c5c(NCCCN(C)C)cc6c7c(ccc(c1c34)c75)C(=O)N(CCCN(C)C)C6=O)C(=O)N(CCCN(C)C)C2=O
